# Data published in ChEMBL document CHEMBL4814000, “Discovery of β-carboline-(phenylsulfonyl)furoxan hybrids as potential anti-breast cancer agents” (Bioorg Med Chem Lett, 2021).
# Activity calls are given as the source filed them. No cut-off for these calls is given here.
# Tests used:
# MDA-MB-231 [1] = test: Induction of apoptosis in human MDA-MB-231 cells assessed as viable cells at 0.3 uM incubated for 72 hrs by annexin V-FITC staining based flow cytometry (reference value: 93.86%); type: functional; conditions: read-out: Activity
# MDA-MB-231 [2] = test: Induction of DNA damage in human MDA-MB-231 cells assessed as increase in tail DNA measured at 0.15 to 0.6 uM after 72 hrs by neutral comet assay; type: functional, cell-based; conditions: dose 0.15-0.6 µM
# Procedure, shortened: (§1)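 Neutral comet assay for double-strand breaks in MDA-MB-231 cells incubated 72 h; head DNA%, tail DNA%, tail moment and Olive tail moment scored, the moments in arbitrary units; mean ± SD of three independent experiments, p < 0.05 versus control.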
# MDA-MB-231 [3] = test: Induction of apoptosis in human MDA-MB-231 cells assessed as early apoptotic cells at 0.15 uM incubated for 72 hrs by annexin V-FITC staining based flow cytometry (reference value: 3.42%); type: functional
# MDA-MB-231 [4] = test: Induction of apoptosis in human MDA-MB-231 cells assessed as late apoptotic cells at 0.6 uM incubated for 72 hrs by annexin V-FITC staining based flow cytometry (reference value: 1.67%); type: functional
# MDA-MB-231 [5] = test: Induction of apoptosis in human MDA-MB-231 cells assessed as necrotic cells at 0.6 uM incubated for 72 hrs by annexin V-FITC staining based flow cytometry (reference value: 1.05%); type: functional
# MDA-MB-231 [6] = test: Induction of cell cycle arrest in human MDA-MB-231 cells assessed as accumulation of cells at G1 phase at 0.15 uM after 72 hrs by propidium iodide staining based flow cytometry (reference value: 51.97 %); type: functional
# Procedure, shortened: (§2)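 Cell cycle: MDA-MB-231 cells held 72 h at 0, 0.15, 0.3 or 0.6 μM, harvested, PI-stained and analysed by flow cytometry for G1, S and G2/M percentages.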
# MDA-MB-231 [7] = test: Induction of apoptosis in human MDA-MB-231 cells assessed as viable cells at 0.15 uM incubated for 72 hrs by annexin V-FITC staining based flow cytometry (reference value: 93.86%); type: functional; conditions: read-out: Activity
# MDA-MB-231 [8] = test: Induction of ROS generation in human MDA-MB-231 cells incubated for 72 hrs by DCFH-DA staining-based flow cytometric analysis relative to control; type: functional, cell-based; conditions: dose microM <=0.6, time 72.0 hrs
# Procedure, shortened: (§3)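 MDA-MB-231 cells exposed 72 h, then loaded with DCFH-DA and read on a FACScan flow cytometer as percent DCFH-DA-positive cells against DMSO-treated control; mean ± SD of three independent experiments.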
# MDA-MB-231 [9] = test: Induction of DNA damage in human MDA-MB-231 cells assessed as double-strand DNA breaks measured at 0.15 to 0.6 uM after 72 hrs by neutral comet assay; type: functional, cell-based; conditions: dose 0.15-0.6 µM; procedure, shortened: as §1
# MDA-MB-231 [10] = test: Induction of apoptosis in human MDA-MB-231 cells assessed as early apoptotic cells at 0.6 uM incubated for 72 hrs by annexin V-FITC staining based flow cytometry (reference value: 3.42%); type: functional
# MDA-MB-231 [11] = test: Induction of apoptosis in human MDA-MB-231 cells assessed as late apoptotic cells at 0.3 uM incubated for 72 hrs by annexin V-FITC staining based flow cytometry (reference value: 1.67%); type: functional
# MDA-MB-231 [12] = test: Induction of apoptosis in human MDA-MB-231 cells assessed as late apoptotic cells at 0.15 uM incubated for 72 hrs by annexin V-FITC staining based flow cytometry (reference value: 1.67%); type: functional
# MDA-MB-231 [13] = test: Induction of ROS generation in human MDA-MB-231 cells at 0.6 uM incubated for 72 hrs by DCFH-DA staining-based flow cytometric analysis (reference value: 3.04 %); type: functional; procedure, shortened: as §3
# MDA-MB-231 [14] = test: Induction of cell cycle arrest in human MDA-MB-231 cells assessed as accumulation of cells at G1 phase at 0.3 uM after 72 hrs by propidium iodide staining based flow cytometry (reference value: 51.97 %); type: functional; procedure, shortened: as §2
# MDA-MB-231 [15] = test: Inhibition of cell adhesion in human MDA-MB-231 cells measured for 24 hrs by phase-contrast microscope method; type: functional, cell-based; conditions: dose 0.15-0.6 µM
# Procedure, shortened: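 Adhesion: MDA-MB-231 cells incubated with 0, 0.15, 0.3 or 0.6 μM, non-adherent cells washed off with PBS, attached cells counted by phase contrast microscopy; mean ± SD of three independent experiments.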
# MDA-MB-231 [16] = test: Induction of cell cycle arrest in human MDA-MB-231 cells assessed as accumulation of cells at S phase at 0.6 uM after 72 hrs by propidium iodide staining based flow cytometry (reference value: 37.12 %); type: functional; procedure, shortened: as §2
# MDA-MB-231 [17] = test: Induction of cell cycle arrest in human MDA-MB-231 cells assessed as accumulation of cells at S phase at 0.15 uM after 72 hrs by propidium iodide staining based flow cytometry (reference value: 37.12 %); type: functional; procedure, shortened: as §2
# MDA-MB-231 [18] = test: Induction of cell cycle arrest in human MDA-MB-231 cells assessed as accumulation of cells at S phase at 0.3 uM after 72 hrs by propidium iodide staining based flow cytometry (reference value: 37.12 %); type: functional; procedure, shortened: as §2
# MDA-MB-231 [19] = test: Inhibition of cell migration in human MDA-MB-231 cells assessed as inhibition of wound healing rate measured for 24 hrs by phase contrast microscopy; type: functional, cell-based
# Procedure, shortened: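 Wound-healing: scratches made with pipette tips across MDA-MB-231 monolayers, then 24 h incubation at 0, 0.15, 0.3 or 0.6 μM; closure imaged by phase contrast microscopy and expressed as wound-healing rate; mean ± SD of three independent experiments.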
# MCF7 = test: Antiproliferative activity against human MCF7 cells assessed as reduction in cell viability incubated for 72 hrs by CCK-8 assay; type: functional, cell-based; conditions: MCF7, 72 h
# Procedure, shortened: (§4)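 CCK-8 viability assay on MCF-7 or MDA-MB-231 cells after 72 h compound exposure; IC50 taken as half inhibitory concentration, reported as mean ± SD of three independent experiments.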
# MDA-MB-231 [20] = test: Induction of DNA damage in human MDA-MB-231 cells assessed as reduction in head DNA measured at 0.15 to 0.6 uM after 72 hrs by neutral comet assay; type: functional, cell-based; conditions: dose 0.15-0.6 µM; procedure, shortened: as §1
# MDA-MB-231 [21] = test: Induction of apoptosis in human MDA-MB-231 cells assessed as necrotic cells at 0.15 uM incubated for 72 hrs by annexin V-FITC staining based flow cytometry (reference value: 1.05%); type: functional
# [22] = Nitric oxide releasing activity assessed as amount of NO release measured at 3 hrs by Griess assay; type: functional
# Procedure, shortened: (§5)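 Griess assay measuring NO released by compounds in vitro over time; values are averages of three independent experiments.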
# MDA-MB-231 [23] = test: Induction of cell cycle arrest in human MDA-MB-231 cells assessed as accumulation of cells at G2/M phase at 0.6 uM after 72 hrs by propidium iodide staining based flow cytometry (reference value: 10.90 %); type: functional; procedure, shortened: as §2
# MDA-MB-231 [24] = test: Induction of apoptosis in human MDA-MB-231 cells assessed as necrotic cells at 0.3 uM incubated for 72 hrs by annexin V-FITC staining based flow cytometry (reference value: 1.05%); type: functional
# MDA-MB-231 [25] = test: Antiinvasive activity against human MDA-MB-231 cells assessed as reduction in invasion incubated for 24 hrs by crystal violet staining based transwell assay; type: functional, cell-based; conditions: dose microM <=0.6, time 24.0 hrs
# Procedure, shortened: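 Transwell: MDA-MB-231 cells seeded in chambers with 0, 0.15, 0.3 or 0.6 μM for 24 h; cells crossing stained with crystal violet, imaged and counted; mean ± SD of three independent experiments.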
# MDA-MB-231 [26] = test: Induction of cell cycle arrest in human MDA-MB-231 cells assessed as accumulation of cells at G2/M phase at 0.3 uM after 72 hrs by propidium iodide staining based flow cytometry (reference value: 10.90 %); type: functional; procedure, shortened: as §2
# [27] = Nitric oxide releasing activity assessed as amount of NO release measured up to 24 hrs by Griess assay; type: functional; conditions: time hrs <=24; procedure, shortened: as §5
# MDA-MB-231 [28] = test: Induction of cell cycle arrest in human MDA-MB-231 cells assessed as accumulation of cells at G1 phase at 0.6 uM after 72 hrs by propidium iodide staining based flow cytometry (reference value: 51.97 %); type: functional; procedure, shortened: as §2
# MDA-MB-231 [29] = test: Induction of cell cycle arrest in human MDA-MB-231 cells assessed as accumulation of cells at G2/M phase at 0.15 uM after 72 hrs by propidium iodide staining based flow cytometry (reference value: 10.90 %); type: functional; procedure, shortened: as §2
# MDA-MB-231 [30] = test: Induction of DNA damage in human MDA-MB-231 cells assessed as increase in tail moment measured at 0.15 to 0.6 uM after 72 hrs by neutral comet assay; type: functional, cell-based; conditions: dose 0.15-0.6 µM; procedure, shortened: as §1
# MDA-MB-231 [31] = test: Antiproliferative activity against human MDA-MB-231 cells assessed as reduction in cell viability incubated for 72 hrs by CCK-8 assay; type: functional, cell-based; conditions: MDA-MB-231, 72 h; procedure, shortened: as §4
# MDA-MB-231 [32] = test: Induction of DNA damage in human MDA-MB-231 cells assessed as increase olive tail moment measured at 0.15 to 0.6 uM after 72 hrs by neutral comet assay; type: functional, cell-based; conditions: dose 0.15-0.6 µM; procedure, shortened: as §1
# MDA-MB-231 [33] = test: Induction of apoptosis in human MDA-MB-231 cells assessed as viable cells at 0.6 uM incubated for 72 hrs by annexin V-FITC staining based flow cytometry (reference value: 93.86%); type: functional; conditions: read-out: Activity
# MDA-MB-231 [34] = test: Induction of apoptosis in human MDA-MB-231 cells assessed as early apoptotic cells at 0.3 uM incubated for 72 hrs by annexin V-FITC staining based flow cytometry (reference value: 3.42%); type: functional
structure (smiles),measurement,setting,value
COc1ccc(-c2nc(C(=O)NCCCOc3no[n+]([O-])c3S(=O)(=O)c3ccccc3)cc3c2[nH]c2ccccc23)cc1,viability at 0.3 µM,MDA-MB-231 [1],72.3%
same,Activity,MDA-MB-231 [2],Active
same,Activity,MDA-MB-231 [3],8.28%
same,Activity,MDA-MB-231 [4],24.3%
same,Activity,MDA-MB-231 [5],1.61%
same,Activity,MDA-MB-231 [6],50.54%
same,viability at 0.15 µM,MDA-MB-231 [7],83.6%
same,Activity,MDA-MB-231 [8],Dose-Dependent Effect
same,Activity,MDA-MB-231 [9],Active
same,Activity,MDA-MB-231 [10],29.88%
same,Activity,MDA-MB-231 [11],9.92%
same,Activity,MDA-MB-231 [12],4.39%
same,Activity,MDA-MB-231 [13],51.62%
same,Activity,MDA-MB-231 [14],42.88%
same,inhibition,MDA-MB-231 [15],Dose-Dependent Effect
same,Activity,MDA-MB-231 [16],35.87%
same,Activity,MDA-MB-231 [17],35.82%
same,Activity,MDA-MB-231 [18],37.2%
same,inhibition,MDA-MB-231 [19],Dose-Dependent Effect
same,IC50,MCF7,890 nM
same,Activity,MDA-MB-231 [20],Active
same,Activity,MDA-MB-231 [21],3.68%
same,Activity,[22],65 µM/L
same,Activity,MDA-MB-231 [23],23.54%
same,Activity,MDA-MB-231 [24],3.7%
same,Activity,MDA-MB-231 [25],Active
same,Activity,MDA-MB-231 [26],19.92%
same,Activity,[27],Active
same,Activity,MDA-MB-231 [28],40.59%
same,Activity,MDA-MB-231 [29],13.64%
same,Activity,MDA-MB-231 [30],Active
same,IC50,MDA-MB-231 [31],620 nM
same,Activity,MDA-MB-231 [32],Active
same,viability at 0.6 µM,MDA-MB-231 [33],44.2%
same,Activity,MDA-MB-231 [34],14.07%
